Screening data as filed in PubChem.
XBP1 UPR activ: activators of adaptive XBP1 UPR arm, primary screen, cell-based, CHO-XBP1 luciferase reporter, luminescence, uHTS; activation, % at 20 µM; IRE1-XBP1 UPR activation; percent of tunicamycin response, DMSO as zero; hit rate 0.33% among 330,000; AID 463104, 2010;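 active = versus positive control, 20 µM dose yields 30% or more activation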
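Material: CHO cell line with stable XBP1 luciferase reporter; schedule: 16-18 h cell attachment at 37 °C, then 6 h compound exposure; signal: glow luminescence from Steady-Glo reagent; medium: serum-containing F12 medium, 10% FBS; benchmarks: tunicamycin 10 µg/mL and vehicle-only wells; read-out: percent activation relative to tunicamycin reference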
Gli-Sufu block: Gli-Sufu pathway antagonists, primary screen, luciferase luminescence, Sufu-KO-LIGHT cells, uHTS; Sufu-KO-LIGHT fibroblasts, Gli luciferase reporter luminescence; hit rate 0.74% among 340,000; AID 588413, 2011; inhibition, % at 5 µM;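 active = inhibition above about 55%, limit read from the data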
CHOP UPR activ: activators of apoptotic CHOP UPR arm, primary screen, cell-based, CHO-CHOP luciferase reporter, luminescence, uHTS; UPR activation; percent of tunicamycin response over DMSO baseline; activation, % at 10 µM; hit rate 0.34% among 330,000;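 active = at 10 µM dose, activation of 40% or more, normalized to positive control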
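Dosing – one dose, 10 µM in 0.5% DMSO · System – CHO-CHOP cells, stable luciferase reporter of PERK-eIF2a-CHOP signalling · Input – 500 cells/well · Control set – tunicamycin 10 µg/mL final as positive, DMSO-only wells as negative · Timing – 6 h compound treatment, 37 °C · Measure – % activation vs tunicamycin · Technique – luminescence read with Steady-Glo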
Jurkat NFkB inh: inhibitors of induced NF-kB luciferase reporter, primary screen, TCR NF-kB activation inhibitor project, cell-based, luminescence, uHTS; Jurkat, PMA/ionomycin-induced NF-kB luciferase reporter; inhibition, % at 4 µM; hit rate 0.53% among 330,000; in the data active = inhibition above about 50%
CHOP inh: inhibitors of CHOP promoter induction, primary screen, cell-based, unfolded protein response, luciferase reporter | CHO-K1 CHOP-promoter luciferase, tunicamycin-induced, 15-18 h | inhibition, % at 10 µM | hit rate 3.8% among 220,000;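 active = compounds that reduced the stress-induced luciferase reporter signal by more than about 70% of percent inhibition, limit read from the data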
697 NFkB inh: inhibitors of PMA/ionomycin-induced NF-kB reporter, 697 cells, primary screen, B-cell NF-kB inhibitor project, cell-based, luminescence, uHTS. hit rate 0.33% among 330,000. 697 B-cell NF-kB luciferase reporter, 16 h. inhibition, % at 4 µM; in the data active = inhibition above about 35%
Jurkat NFkB conf: PMA/ionomycin-induced NF-kB reporter inhibitors, Jurkat retest, confirmation, T-cell NF-kB inhibitor project, cell-based, luminescence, single concentration; shares compounds with Jurkat NFkB inh; Jurkat NF-kB luciferase, 16 h; inhibition, % at 4 µM; AID 435020, 2010; hit rate 27% among 2,700;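 active = inhibition reaching about 45% at 4 µM in either replicate, limit read from the data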
Hits are given with their value; n = inactive; x = not tested or not shown. Shown are actives, neighbours in structure and some others; about 3.9% of the full set was active somewhere.

SMILES | XBP1 UPR activ | Gli-Sufu block | CHOP UPR activ | Jurkat NFkB inh | CHOP inh | 697 NFkB inh | Jurkat NFkB conf
COC(=O)c1nn(-c2ccc3c(c2)CCN3C(C)=O)cc1O | n | n | n | 53 | n | n | 67
CCn1c(SCc2c(Cl)cccc2Cl)nc2nc3c(cc2c1=O)CCCC3 | n | n | n | 55.0 | x | n | n
CCCCCCCCn1c2c(c(=N)c3ccccc31)CCC2 | n | 91 | n | 99 | 77 | n | 69
COc1ccc(-c2cc(C(F)(F)F)nc(N)n2)cc1 | n | n | n | n | n | n | x
CCOc1ccc(/C(C)=N/N2C(=O)C(CC(=O)Nc3ccc(OC)cc3[N+](=O)[O-])SC2=Nc2cccc(C)c2C)cc1 (configuration not stated) | n | n | n | n | n | n | x
CN1CCN(c2ccc(NC(=O)c3sc4ccccc4c3Cl)cc2)CC1 | n | n | n | n | n | n | n
CCOC(=O)N1CCC(NC(=O)c2ccc3c(c2)N(C)C(=O)/C(=C/c2cccc(OC)c2)S3)CC1 | n | n | n | 53.1 | x | n | n
Cc1ccc(CN2C3=NCCCN3c3ccccc32)cc1 | n | n | n | n | n | n | x
Cc1nnc(SCC(=O)Nc2nsc(-c3ccc(C(C)(C)C)cc3)n2)s1 | n | n | n | n | n | n | n
Cc1ccc(-n2ncc3c(N4CCN(c5ccccc5)CC4)ncnc32)c(C)c1 | n | n | n | 59.5 | 84.4 | n | n
CCOC(=O)c1ccc(S(=O)(=O)NCCNCc2ccccc2)cc1 | n | n | n | n | x | n | x
COC(=O)c1c(-c2cccc3ccccc23)csc1NC(=O)Cc1ccc(OC)c(OC)c1 | n | n | n | 53 | 73 | n | n
COC(=O)CSc1nsc(SCC(=O)OC)n1 | n | n | n | 62 | n | n | n
CCN(CC)c1ccc2c(cc1=O)[C@@H](NC)CCc1cc(OC)c(OC)c(OC)c1-2 | n | n | n | 60 | x | n | n
CC(C)c1ccc(C(=O)NCCCN2CCOCC2)cc1 | n | n | n | n | x | n | x
O=C(CN1C(=O)c2ccccc2S1(=O)=O)N1CCN(c2ccccc2F)CC1 | n | n | n | n | n | n | x
O=C(CC(Nc1ccccc1Cl)C(=O)OCC(=O)c1cccs1)c1ccccc1 (configuration not stated) | n | n | n | n | n | n | n
Clc1ccc2c(c1)C(C1=NCCN1)c1ccccc1CS2 (configuration not stated) | n | n | n | 63.4 | n | n | 42.8
C/C(=N\NC(=O)c1cc(C)nc2ccccc12)c1ccccn1 | n | 90 | 85 | 95 | x | n | 45
CNC[C@H](CC1CCCCC1)NC[C@H](Cc1ccccc1)NCCC12CC3CC(CC(C3)C1)C2 | n | n | n | 91 | x | n | n
COc1cccc(NC(=O)Nc2ccncc2)c1 | n | n | n | n | n | n | x
Cc1ccc(C)c(C(=O)CN2C(=O)NC3(CCC(C)CC3)C2=O)c1 (configuration not stated) | n | n | n | 64 | n | n | n
Cc1cccc(N2CCN(C(=O)c3c(-c4ccccc4Cl)noc3C)CC2)c1C | n | x | n | 67 | x | n | 51
Cc1ccc(Nc2cc(C)nn2-c2nc(C)cc(=O)[nH]2)cc1 | n | 92 | 190 | 97 | x | n | 68
O=C1NC(Cc2ccccc2)c2nc3cc(F)ccc3c(=O)n2-c2cc(Cl)ccc21 (configuration not stated) | n | x | n | n | x | n | x
CCc1ccc(-n2nc3cc(C)c(N)cc3n2)cc1 | n | n | n | n | x | n | n
CC1c2ccccc2N(S(=O)(=O)c2ccccc2)C1C (configuration not stated) | x | n | x | x | x | x | x
CCN1/C(=C/c2ccc3ccccc3[n+]2CC)C=Cc2ccccc21 | n | 92.0 | n | 97.0 | x | n | 71.2
O=C(Oc1ccc(-c2cnc3ccccc3n2)cc1)c1ccco1 | n | n | n | n | n | n | n
CCCOC(=O)Cn1cnc2scc(-c3ccc(OC)cc3)c2c1=O | n | n | n | n | x | n | x
